ChEMBL document CHEMBL3124918, “Optimization of peptides that target human thymidylate synthase to inhibit ovarian cancer cell growth” (2014)
Activity calls are given as the source filed them. No cut-off for these calls is given here. Non-standard residues stand in square brackets, D forms with d. Residues, ends and D or L forms follow the SMILES beside them.

Key:
[1] = biological target: Thymidylate synthase (Homo sapiens) (UniProt P04818); test: Inhibition of human thymidylate synthase using dUMP as substrate at 75 uM after 1 hr by UV-vis spectrophotometric analysis in presence of mTHF relative to control
Outline: (§1)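 Purified hTS, concentration by UV-vis (ε280 = 89 000 M−1 cm−1), preincubated 1 h with peptide in phosphate buffer pH 6.9 at 25 °C. Reaction in 50 mM TES pH 7.4 with 25 mM MgCl2, 6.5 mM HCHO, 1 mM EDTA, 75 mM βME, 0.6 mM dUMP, 0.15 mM mTHF. A340 followed 3 min. I% versus enzyme-alone control, mean ± SEM, n = 3.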

2008 [2] = test: Cytotoxicity against human 2008 cells assessed as cell survival at 10 uM after 72 hrs by crystal violet staining-based spectrophotometric analysis relative to control; details: Homo sapiens, 2008, 72 h, read-out: Survival
[3] = Cytotoxicity against 13-fold cisplatin-resistant human C13 cells cell survival at 10 uM after 72 hrs by crystal violet staining-based spectrophotometric analysis relative to control; details: C13, 72 h, read-out: Survival
[4] = Cytotoxicity against 10-fold cisplatin-resistant human A2780C/P cells cell survival at 10 uM after 72 hrs by crystal violet staining-based spectrophotometric analysis relative to control; details: A2780cisR, read-out: Survival
A2780 = test: Cytotoxicity against human A2780 cells assessed as cell survival at 10 uM after 72 hrs by crystal violet staining-based spectrophotometric analysis relative to control; details: A2780, 72 h, read-out: Survival
[5] = Upregulation of thymidylate synthase total protein level in 13-fold cisplatin-resistant human C13 cells at 5 uM after 48 hrs by Western blotting analysis; format: functional, cell-based
2008 [6] = test: Upregulation of thymidylate synthase total protein level in human 2008 cells at 5 uM after 48 hrs by Western blotting analysis; format: functional, cell-based
[7] = biological target: Thymidylate synthase (Homo sapiens) (UniProt P04818); test: Inhibition of human thymidylate synthase using dUMP as substrate at 50 uM after 1 hr by UV-vis spectrophotometric analysis in presence of mTHF relative to control; outline: as §1

Thymidylate synthase (Homo sapiens), sequence (P04818 2-313 limits assumed): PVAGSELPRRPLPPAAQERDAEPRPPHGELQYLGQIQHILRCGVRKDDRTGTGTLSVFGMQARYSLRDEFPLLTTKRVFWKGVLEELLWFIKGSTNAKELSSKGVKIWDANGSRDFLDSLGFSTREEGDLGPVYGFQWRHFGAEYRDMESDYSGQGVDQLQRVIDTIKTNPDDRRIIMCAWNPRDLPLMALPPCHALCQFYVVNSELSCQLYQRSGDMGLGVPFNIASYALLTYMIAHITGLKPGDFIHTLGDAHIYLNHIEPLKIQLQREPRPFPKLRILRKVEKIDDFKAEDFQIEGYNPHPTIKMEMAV

H-LSCQLYQ-OH
inhibition [1]: 56%

CC(C)C[C@H](NC(=O)[C@@H](CCC(N)=O)NC(=O)[C@H](CS)NC(=O)[C@H](CO)NC(=O)[C@@H](N)CC(C)C)C(=O)N[C@@H](Cc1ccc(O)cc1)C(=O)N[C@@H](CCC(N)=O)C(=O)N[C@@H](CCCNC(=N)N)C(=O)O (H-LSC[dQ]LYQR-OH)
viability at 10 µM 2008 [2]: < 50%
viability at 10 µM [3]: 25%
viability at 10 µM [4]: 25%
viability at 10 µM (A2780): < 50%

O=c1[nH]cc(F)c(=O)[nH]1
Activity [5]: Active
Activity 2008 [6]: Active

H-LSCQLYAR-OH
inhibition [7]: 60%

H-SCQLYQR-OH
inhibition [7]: 54%

H-CQLYQ-OH
inhibition [1]: 52%

CC(C)C[C@H](N)C(=O)N[C@@H](CO)C(=O)N[C@@H](CS)C(=O)N[C@@H](CCC(N)=O)C(=O)O (H-LSCQ-OH)
inhibition [1]: 59%
